{"source": "paper PMC6863157", "about": "(Investigational new drugs, 2016)", "key": {"[1]": {"test_system": "RAS- or RAF-mutant FDG-PET-avid tumors", "test": "FDG-PET pharmacodynamic", "assay_type": "in vivo, human", "conditions": "Cycle 1 Day 10–14 (on drug); 60-mg (21/7) MTD; 8 of 17"}, "[2]": {"test_system": "phosphorylation of ERK1/2 in cell lines harboring KRAS or BRAF mutations", "conditions": "cited from earlier work"}, "Plasma pharmacokinetics": {"test": "Plasma pharmacokinetics", "assay_type": "in vivo, human", "conditions": "for half-life: human, plasma; for CL/F apparent plasma clearance: steady state, geometric mean (%CV)", "in_short": "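Advanced solid tumor patients took oral test compound capsules once daily on 21-day on/7-day off or 14-day on/14-day off schedules in 28-day cycles. Serial plasma was sampled after the first dose (Day 1) and last dose (Day 21 or 14) of Cycle 1, plus pre-dose on Day 1 of later cycles. Analysis was by validated LC-MS/MS with noncompartmental analysis. Racc = Day 21 AUC0–24/Day 1 AUC0–24.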"}, "advanced solid tumors": {"test_system": "advanced solid tumors", "test": "Tumor response by RECIST", "assay_type": "in vivo, human", "conditions": "for partial responses (PRs): melanoma patients", "in_short": "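Oral test compound was given once daily at 60 mg (21/7) or 100 mg (14/14) in 28-day cycles. Patients with measurable lesions had CT at screening and about every 8 weeks, assessed by RECIST. CR/PR was confirmed 4 weeks after first documentation. Archival tissue was typed for BRAF V600, NRAS Q61 and KRAS G12/13 mutations. Responses were summarized as frequency counts and percentages.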"}, "[3]": {"test_system": "patients with advanced solid tumors", "conditions": "in vivo"}, "[4]": {"test_system": "patients with advanced solid tumors", "test": "Phase Ia dose escalation/expansion: safety, DLT, MTD, adverse events", "conditions": "oral once daily"}}}
{"smiles": "O=C(c1ccc(F)c(F)c1Nc1ccc(I)cc1F)N1CC(O)([C@@H]2CCCCN2)C1", "note": "[cobimetinib]", "values": [{"measurement": "FDG-PET metabolic response rate", "setting": "[1]", "value": 47, "unit": "%"}, {"measurement": "effect on ERK1/2 phosphorylation", "setting": "[2]", "value": "inhibits the phosphorylation of ERK1/2"}, {"measurement": "exposure vs dose", "setting": "Plasma pharmacokinetics; from 0.05 mg/kg (approximately 3.5 mg for a 70-kg adult) to 100 mg", "value": "dose-proportional"}, {"measurement": "half-life", "setting": "Plasma pharmacokinetics; oral, 100 mg, t1/2 elimination half-life, 100 mg (14/14), geometric mean (range), n 13", "value": 54, "unit": "h"}, {"measurement": "half-life", "setting": "Plasma pharmacokinetics; oral, mean terminal half-life, across all doses", "value": 49, "unit": "h"}, {"measurement": "half-life", "setting": "Plasma pharmacokinetics; oral, terminal half-life, range, across all doses", "value": "23 to 80", "unit": "h"}, {"measurement": "median tmax", "setting": "Plasma pharmacokinetics; oral, all cohorts", "value": "one to three"}, {"measurement": "CL/F apparent plasma clearance", "setting": "Plasma pharmacokinetics; 60 mg (21/7), n 37", "value": "13.8 (61) L/h"}, {"measurement": "CL/F apparent plasma clearance", "setting": "Plasma pharmacokinetics; 100 mg (14/14), n 18", "value": "14.8 (92) L/h"}, {"measurement": "RECIST responses", "setting": "advanced solid tumors; 28 patients with KRAS-mutant colorectal cancer", "value": "no responses"}, {"measurement": "patients with prolonged stable disease (SD) of five months or greater", "setting": "advanced solid tumors; all tumor types", "value": "five"}, {"measurement": "partial responses (PRs)", "setting": "advanced solid tumors; 60 mg on the 21/7 dosing schedule", "value": "three"}, {"measurement": "partial responses (PRs)", "setting": "advanced solid tumors; 100 mg 14/14 dosing schedule", "value": "three"}, {"measurement": "duration of stable disease", "setting": "advanced solid tumors; patient with adenoid cystic carcinoma", "value": 7, "unit": "months"}, {"measurement": "duration of stable disease", "setting": "advanced solid tumors; patient with carcinoid", "value": "≥ 47", "unit": "months"}, {"measurement": "duration of stable disease", "setting": "advanced solid tumors; patient with esophageal tumor", "value": 6, "unit": "months"}, {"measurement": "duration of stable disease", "setting": "advanced solid tumors; patient with non-small cell lung cancer", "value": 13, "unit": "months"}, {"measurement": "median time on cobimetinib of responders", "setting": "advanced solid tumors; seven responders, range 42–721+ days", "value": 280, "unit": "days"}, {"measurement": "incidence of edema", "setting": "[3]; human", "value": 34, "unit": "%"}, {"measurement": "incidence of treatment-related rash", "setting": "[3]; human", "value": 54, "unit": "%"}, {"measurement": "median onset of rash", "setting": "[3]; human", "value": 12, "unit": "days"}, {"measurement": "median rash duration", "setting": "[3]; human", "value": 20, "unit": "days"}, {"measurement": "patients with Grade ≥ 2 central serous retinopathy (CSR)", "setting": "[3]; human", "value": 5, "unit": "%"}, {"measurement": "patients with at least one SAE, regardless of causality", "setting": "[3]; human", "value": 42, "unit": "%"}, {"measurement": "patients with at least one treatment-related AE", "setting": "[3]; human", "value": 90, "unit": "%"}, {"measurement": "patients with dose reductions due to treatment-related rash", "setting": "[3]; human", "value": 4, "unit": "%"}, {"measurement": "patients with gastrointestinal disorder SAEs, regardless of causality", "setting": "[3]; human", "value": 14, "unit": "%"}, {"measurement": "patients with treatment-related AEs that led to dose reductions or interruption", "setting": "[3]; human", "value": 25, "unit": "%"}, {"measurement": "treatment-related AEs that were Grade 1–2", "setting": "[3]; human", "value": 72, "unit": "%"}, {"measurement": "treatment-related rash that was Grade 1 or 2", "setting": "[3]; human", "value": 94, "unit": "%"}, {"measurement": "patients who experienced DLTs", "setting": "[3]", "value": "four"}, {"measurement": "retinal vein occlusion", "setting": "[3]", "value": "no reports"}, {"measurement": "reversibility of visual adverse events", "setting": "[3]", "value": "reversible and resolved within one week"}, {"measurement": "symptomatic decreases in LVEF", "setting": "[3]", "value": "No events"}, {"measurement": "maximum tolerated dose (MTD)", "setting": "[4]; 14/14 dosing schedule", "value": 100, "unit": "mg"}, {"measurement": "maximum tolerated dose (MTD)", "setting": "[4]; 21/7 dosing schedule", "value": 60, "unit": "mg"}]}
